Legend:
[1] = molecular target: Somatostatin receptor type 2 (Rattus norvegicus, UniProt P30680); test: Displacement of [111In]DOTA0,Tyr3]octreotide from SSTR2 receptor in rat AR42J cells; type: cell-based, AR-42J
Outline: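 AR42J cells (DMEM, 10% FCS, 37 °C, 5% CO₂) seeded 8 × 10⁵/well and grown to confluence, washed with DMEM + 0.1% BSA. Incubated 3 h at 37 °C with [¹¹¹In-DOTA⁰,Tyr³]octreotide tracer (40 000 dpm) and unlabeled peptide at 0.1-300 nM. Washed twice; cell-bound activity γ-counted. IC₅₀ from fitted sigmoidal displacement curves with 95% CI.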

[2] = Octanol-water partition coefficient, log D at pH 7.4; type: physicochemical
Outline: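 ¹¹¹In-labeled conjugate (~148 kBq) in PBS pH 7.4 mixed 1:1 with n-octanol and shaken 2 min. Phases separated by centrifugation (5 min, 250g); triplicate aliquots of each layer γ-counted. log D = log₁₀(octanol counts/aqueous counts), from at least two independent experiments.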

Blood [3] = test: Biodistribution in blood of BALB/c mouse bearing rat AR42J cells at 0.37 MBq, iv after 2 hrs; type: ADME, organism-based, AR-42J; conditions: in vivo
Outline: (§1)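 AR42J tumor grown in right flank of male BALB/c nude mice (20-25 g, 6-8 weeks) by sc injection of 5 × 10⁶ cells; used after ~2 weeks at 4-6 mm diameter. Groups of five received 0.37 MBq (0.1 μg) ¹¹¹In-DOTA conjugate iv via tail vein (labeled in 0.25 M NH₄OAc pH 5.5, 95 °C, 15 min). Tissues dissected at 2, 6 or 24 h, weighed, γ-counted against 1% injected-activity standards; %ID/g, mean ± SD.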

[4] = Biodistribution in tumor of BALB/c mouse bearing rat AR42J cells at 0.37 MBq, iv after 2 hrs; type: ADME, organism-based, Neoplasm, AR-42J; conditions: in vivo; outline: as §1
Pancreas [5] = test: Biodistribution in pancreas of BALB/c mouse bearing rat AR42J cells at 0.37 MBq, iv after 2 hrs; type: ADME, organism-based, AR-42J; conditions: in vivo; outline: as §1
[6] = Biodistribution in adrenal gland of BALB/c mouse bearing rat AR42J cells at 0.37 MBq, iv after 2 hrs; type: ADME, organism-based, AR-42J; conditions: in vivo; outline: as §1
Kidney [7] = test: Biodistribution in kidney of BALB/c mouse bearing rat AR42J cells at 0.37 MBq, iv after 2 hrs; type: ADME, organism-based, AR-42J; conditions: in vivo; outline: as §1
Liver [8] = test: Biodistribution in liver of BALB/c mouse bearing rat AR42J cells at 0.37 MBq, iv after 2 hrs; type: ADME, organism-based, AR-42J; conditions: in vivo; outline: as §1
Stomach [9] = test: Biodistribution in stomach of BALB/c mouse bearing rat AR42J cells at 0.37 MBq, iv after 2 hrs; type: ADME, organism-based, AR-42J; conditions: in vivo; outline: as §1
Blood [10] = test: Biodistribution in blood of BALB/c mouse bearing rat AR42J cells at 0.37 MBq, iv after 6 hrs; type: ADME, organism-based, AR-42J; conditions: in vivo; outline: as §1
[11] = Biodistribution in tumor of BALB/c mouse bearing rat AR42J cells at 0.37 MBq, iv after 6 hrs; type: ADME, organism-based, Neoplasm, AR-42J; conditions: in vivo; outline: as §1
Pancreas [12] = test: Biodistribution in pancreas of BALB/c mouse bearing rat AR42J cells at 0.37 MBq, iv after 6 hrs; type: ADME, organism-based, AR-42J; conditions: in vivo; outline: as §1
[13] = Biodistribution in adrenal gland of BALB/c mouse bearing rat AR42J cells at 0.37 MBq, iv after 6 hrs; type: ADME, organism-based, AR-42J; conditions: in vivo; outline: as §1
Kidney [14] = test: Biodistribution in kidney of BALB/c mouse bearing rat AR42J cells at 0.37 MBq, iv after 6 hrs; type: ADME, organism-based, AR-42J; conditions: in vivo; outline: as §1
Liver [15] = test: Biodistribution in liver of BALB/c mouse bearing rat AR42J cells at 0.37 MBq, iv after 6 hrs; type: ADME, organism-based, AR-42J; conditions: in vivo; outline: as §1
Stomach [16] = test: Biodistribution in stomach of BALB/c mouse bearing rat AR42J cells at 0.37 MBq, iv after 6 hrs; type: ADME, organism-based, AR-42J; conditions: in vivo; outline: as §1
Blood [17] = test: Biodistribution in blood of BALB/c mouse bearing rat AR42J cells at 0.37 MBq, iv after 24 hrs; type: ADME, organism-based, AR-42J; conditions: in vivo; outline: as §1
[18] = Biodistribution in tumor of BALB/c mouse bearing rat AR42J cells at 0.37 MBq, iv after 24 hrs; type: ADME, organism-based, Neoplasm, AR-42J; conditions: in vivo; outline: as §1
Pancreas [19] = test: Biodistribution in pancreas of BALB/c mouse bearing rat AR42J cells at 0.37 MBq, iv after 24 hrs; type: ADME, organism-based, AR-42J; conditions: in vivo; outline: as §1
[20] = Biodistribution in adrenal gland of BALB/c mouse bearing rat AR42J cells at 0.37 MBq, iv after 24 hrs; type: ADME, organism-based, AR-42J; conditions: in vivo; outline: as §1
Kidney [21] = test: Biodistribution in kidney of BALB/c mouse bearing rat AR42J cells at 0.37 MBq, iv after 24 hrs; type: ADME, organism-based, AR-42J; conditions: in vivo; outline: as §1
Liver [22] = test: Biodistribution in liver of BALB/c mouse bearing rat AR42J cells at 0.37 MBq, iv after 24 hrs; type: ADME, organism-based, AR-42J; conditions: in vivo; outline: as §1
Stomach [23] = test: Biodistribution in stomach of BALB/c mouse bearing rat AR42J cells at 0.37 MBq, iv after 24 hrs; type: ADME, organism-based, AR-42J; conditions: in vivo; outline: as §1
Blood [24] = test: Biodistribution in blood of BALB/c mouse bearing rat AR42J cells at 0.37 MBq, iv after 2 hrs under cold condition; type: ADME, organism-based, AR-42J; conditions: in vivo
Outline: (§2)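 Receptor block: groups of three AR42J tumor-bearing male BALB/c nude mice co-injected iv via tail vein with 0.37 MBq (0.1 μg) ¹¹¹In-DOTA conjugate plus 50 μg octreotide. Killed by CO₂/O₂ at 2 h; blood, tumor and tissues dissected, weighed and γ-counted against 1% injected-activity standards; %ID/g reported as mean ± SD.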

[25] = Biodistribution in tumor of BALB/c mouse bearing rat AR42J cells at 0.37 MBq, iv after 2 hrs under cold condition; type: ADME, organism-based, Neoplasm, AR-42J; conditions: in vivo; outline: as §2
Pancreas [26] = test: Biodistribution in pancreas of BALB/c mouse bearing rat AR42J cells at 0.37 MBq, iv after 2 hrs under cold condition; type: ADME, organism-based, AR-42J; conditions: in vivo; outline: as §2
[27] = Biodistribution in adrenal gland of BALB/c mouse bearing rat AR42J cells at 0.37 MBq, iv after 2 hrs under cold condition; type: ADME, organism-based, AR-42J; conditions: in vivo; outline: as §2
Kidney [28] = test: Biodistribution in kidney of BALB/c mouse bearing rat AR42J cells at 0.37 MBq, iv after 2 hrs under cold condition; type: ADME, organism-based, AR-42J; conditions: in vivo; outline: as §2
Liver [29] = test: Biodistribution in liver of BALB/c mouse bearing rat AR42J cells at 0.37 MBq, iv after 2 hrs under cold condition; type: ADME, organism-based, AR-42J; conditions: in vivo; outline: as §2
Stomach [30] = test: Biodistribution in stomach of BALB/c mouse bearing rat AR42J cells at 0.37 MBq, iv after 2 hrs under cold condition; type: ADME, organism-based, AR-42J; conditions: in vivo; outline: as §2
Spleen [31] = test: Biodistribution in spleen of BALB/c mouse bearing rat AR42J cells at 0.37 MBq, iv after 2 hrs; type: ADME, organism-based, AR-42J; conditions: in vivo; outline: as §1
Spleen [32] = test: Biodistribution in spleen of BALB/c mouse bearing rat AR42J cells at 0.37 MBq, iv after 6 hrs; type: ADME, organism-based, AR-42J; conditions: in vivo; outline: as §1
Spleen [33] = test: Biodistribution in spleen of BALB/c mouse bearing rat AR42J cells at 0.37 MBq, iv after 24 hrs; type: ADME, organism-based, AR-42J; conditions: in vivo; outline: as §1
Spleen [34] = test: Biodistribution in spleen of BALB/c mouse bearing rat AR42J cells at 0.37 MBq, iv after 2 hrs under cold condition; type: ADME, organism-based, AR-42J; conditions: in vivo; outline: as §2

Chain of Somatostatin receptor type 2 (P30680 whole entry): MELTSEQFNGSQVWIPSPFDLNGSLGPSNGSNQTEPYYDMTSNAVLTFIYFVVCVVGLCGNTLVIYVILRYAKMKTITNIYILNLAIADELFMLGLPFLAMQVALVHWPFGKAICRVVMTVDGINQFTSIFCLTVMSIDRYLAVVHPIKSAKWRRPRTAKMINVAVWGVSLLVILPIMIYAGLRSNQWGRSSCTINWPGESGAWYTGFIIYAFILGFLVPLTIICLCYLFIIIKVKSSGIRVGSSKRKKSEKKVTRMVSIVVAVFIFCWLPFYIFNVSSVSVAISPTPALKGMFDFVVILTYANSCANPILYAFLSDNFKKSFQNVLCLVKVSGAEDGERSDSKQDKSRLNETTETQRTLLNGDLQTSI

## C[C@@H](O)[C@@H]1NC(=O)[C@H](CCCCN)NC(=O)[C@@H](Cc2c[nH]c3ccccc23)NC(=O)[C@H](Cc2ccc(O)cc2)NC(=O)[C@@H](NC(=O)[C@@H](Cc2ccccc2)NC(=O)CCCCCn2cc(COc3cc(OCc4cn(CCCCCC(=O)N[C@H](Cc5ccccc5)C(=O)N[C@H]5CSSC[C@@H](C(=O)N[C@H](CO)[C@@H](C)O)NC(=O)[C@H]([C@@H](C)O)NC(=O)[C@H](CCCCN)NC(=O)[C@@H](Cc6c[nH]c7ccccc67)NC(=O)[C@H](Cc6ccc(O)cc6)NC5=O)nn4)cc(C(=O)NCCOc4cc(OCCNC(=O)c5cc(OCc6cn(CCCCCC(=O)N[C@H](Cc7ccccc7)C(=O)N[C@H]7CSSC[C@@H](C(=O)N[C@H](CO)[C@@H](C)O)NC(=O)[C@H]([C@@H](C)O)NC(=O)[C@H](CCCCN)NC(=O)[C@@H](Cc8c[nH]c9ccccc89)NC(=O)[C@H](Cc8ccc(O)cc8)NC7=O)nn6)cc(OCc6cn(CCCCCC(=O)N[C@H](Cc7ccccc7)C(=O)N[C@H]7CSSC[C@@H](C(=O)N[C@H](CO)[C@@H](C)O)NC(=O)[C@H]([C@@H](C)O)NC(=O)[C@H](CCCCN)NC(=O)[C@@H](Cc8c[nH]c9ccccc89)NC(=O)[C@H](Cc8ccc(O)cc8)NC7=O)nn6)c5)cc(C(=O)NS(=O)(=O)CCNC(=O)CN5CCN(CC(=O)O)CCN(CC(=O)O)CCN(CC(=O)O)CC5)c4)c3)nn2)CSSC[C@@H](C(=O)N[C@H](CO)[C@@H](C)O)NC1=O
[1]
  IC50: 14 nM
[2]
  logD: -0.71
Blood [3]
  Drug uptake: 0.27 % ID/g
[4]
  Drug uptake: 0.52 % ID/g
Pancreas [5]
  Drug uptake: 1.02 % ID/g
[6]
  Drug uptake: 4.05 % ID/g
Kidney [7]
  Drug uptake: 4.62 % ID/g
Liver [8]
  Drug uptake: 47.6 % ID/g
Stomach [9]
  Drug uptake: 1.04 % ID/g
Blood [10]
  Drug uptake: 0.62 % ID/g
[11]
  Drug uptake: 1.03 % ID/g
Pancreas [12]
  Drug uptake: 2.04 % ID/g
[13]
  Drug uptake: 18.98 % ID/g
Kidney [14]
  Drug uptake: 7.65 % ID/g
Liver [15]
  Drug uptake: 70.97 % ID/g
Stomach [16]
  Drug uptake: 1.4 % ID/g
Blood [17]
  Drug uptake: 2.52 % ID/g
[18]
  Drug uptake: 1.53 % ID/g
Pancreas [19]
  Drug uptake: 1.17 % ID/g
[20]
  Drug uptake: 11.39 % ID/g
Kidney [21]
  Drug uptake: 10.6 % ID/g
Liver [22]
  Drug uptake: 52.71 % ID/g
Stomach [23]
  Drug uptake: 1.13 % ID/g
Blood [24]
  Drug uptake: 0.44 % ID/g
[25]
  Drug uptake: 1.19 % ID/g
Pancreas [26]
  Drug uptake: 0.29 % ID/g
[27]
  Drug uptake: 54.56 % ID/g
Kidney [28]
  Drug uptake: 7.44 % ID/g
Liver [29]
  Drug uptake: 2.96 % ID/g
Stomach [30]
  Drug uptake: 3.02 % ID/g
Spleen [31]
  Drug uptake: 16.84 % ID/g
Spleen [32]
  Drug uptake: 23.92 % ID/g
Spleen [33]
  Drug uptake: 20.26 % ID/g
Spleen [34]
  Drug uptake: 23.45 % ID/g

Source: ChEMBL document CHEMBL1157765, “Synthesis of DOTA-conjugated multimeric [Tyr3]octreotide peptides via a combination of Cu(I)-catalyzed "click" cycloaddition and thio acid/sulfonyl azide "sulfo-click" amidation and their in vivo evaluation” (J Med Chem, 2010)
